Laboratory results: ChEMBL document CHEMBL1148485, “Synthesis and biological evaluation of new selective cytotoxic cyclolignans derived from podophyllotoxin” (J Med Chem, 2004)
pIC50: −log10 of the molar value.

Tests used:
[1] = tested on: HeLa; experiment: Tested for effect of compound on G2/M cell cycle phase and apoptosis in HeLa cells at a dose of 10E-8 for 72 hr; type: functional, Homo sapiens
Method in brief: (§1)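 HeLa cells grown in DMEM with 10% heat-inactivated FCS, 2 mM L-glutamine, penicillin and gentamicin at 37 °C, 5% CO2. Exposed to compound at 10^-6 to 10^-8 M for 24, 48 or 72 h, untreated controls run in parallel. (3-5) × 10^5 cells fixed overnight in 70% ethanol at 4 °C, then RNase A plus propidium iodide. Phase fractions measured by flow cytometry, with sub-G1 (hypodiploid) cells counted as apoptotic. Three independent experiments.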

[2] = tested on: HeLa; experiment: Tested for effect of compound on G2/M cell cycle phase and apoptosis in HeLa cells at a dose of 10E-8 for 24 hr; type: functional, Homo sapiens; method in brief: as §1
[3] = tested on: HeLa; experiment: Tested for effect of compound on G0/G1 cell cycle phase and apoptosis in HeLa cells at a dose of 10E-8 for 72 hr; type: functional, Homo sapiens
Method in brief: (§2)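 HeLa cells were grown in DMEM with 10% heat-inactivated FCS and 2 mM L-glutamine at 37 °C in 5% CO2. They were exposed to 10^-6 to 10^-8 M for 24, 48 or 72 h. Then (3-5)×10^5 cells were fixed overnight in 70% ethanol at 4 °C, PBS-washed, and given 1 mg/mL RNase A plus 20 µg/mL propidium iodide for 1 h at room temperature. DNA content was read by flow cytometry. Sub-G1 (hypodiploid) % counted as apoptotic. Untreated controls were run in parallel. Representative of three independent experiments.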

[4] = tested on: HeLa; experiment: Tested for effect of compound on Sub-G1 cell cycle phase and apoptosis in HeLa cells at a dose of 10E-7 for 24 hr; type: functional, Homo sapiens; method in brief: as §1
[5] = tested on: HeLa; experiment: Tested for effect of compound on Sub-G1 cell cycle phase and apoptosis in HeLa cells at a dose of 10E-7 for 48 hr; type: functional, Homo sapiens; method in brief: as §1
[6] = tested on: HeLa; experiment: Tested for effect of compound on G2/M cell cycle phase and apoptosis in HeLa cells at a dose of 10E-7 for 24 hr; type: functional, Homo sapiens; method in brief: as §1
[7] = tested on: HT-29; experiment: In vitro cytotoxicity against HT-29 (human colon carcinoma) cell line.; type: functional, cell-based; conditions: Homo sapiens, HT-29
[8] = tested on: HeLa; experiment: Tested for effect of compound on G0/G1 cell cycle phase and apoptosis in HeLa cells at a dose of 10E-8 for 48 hr; type: functional, Homo sapiens; method in brief: as §2
[9] = tested on: HeLa; experiment: Tested for effect of compound on G0/G1 cell cycle phase and apoptosis in HeLa cells at a dose of 10E-7 for 24 hr; type: functional, Homo sapiens; method in brief: as §2
[10] = tested on: HeLa; experiment: Tested for effect of compound on G2/M cell cycle phase and apoptosis in HeLa cells at a dose of 10E-7 for 48 hr; type: functional, Homo sapiens; method in brief: as §1
[11] = tested on: HeLa; experiment: Tested for effect of compound on S cell cycle phase and apoptosis in HeLa cells at a dose of 10E-7 for 48 hr; type: functional, Homo sapiens; method in brief: as §1
[12] = tested on: SK-MEL-28; experiment: Tested in vitro for antineoplastic activity against MEL-28 (human melanoma) tumor cell line; type: functional, cell-based
Method in brief: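 MEL-28 cells seeded at 2 × 10^4 cells/well in MEM–10% FCS containing graded compound concentrations. Incubated 4 days at 37 °C, 10% CO2, 98% humidity. Stained with crystal violet and inhibition judged against untreated controls, which were kept in exponential growth. Mean of duplicate wells.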

[13] = tested on: HeLa; experiment: Tested for effect of compound on G0/G1 cell cycle phase and apoptosis in HeLa cells at a dose of 10E-7 for 48 hr; type: functional, Homo sapiens; method in brief: as §2
[14] = tested on: HeLa; experiment: Tested for effect of compound on G2/M cell cycle phase and apoptosis in HeLa cells at a dose of 10E-7 for 72 hr; type: functional, Homo sapiens; method in brief: as §1
[15] = tested on: HeLa; experiment: Tested for effect of compound on S cell cycle phase and apoptosis in HeLa cells at a dose of 10E-7 for 72 hr; type: functional, Homo sapiens; method in brief: as §1
[16] = tested on: HeLa; experiment: Tested for effect of compound on G2/M cell cycle phase and apoptosis in HeLa cells at a dose of 10E-6 for 24 hr; type: functional, Homo sapiens; method in brief: as §2
[17] = tested on: HeLa; experiment: Tested for effect of compound on S cell cycle phase and apoptosis in HeLa cells at a dose of 10E-6 for 72 hr; type: functional, Homo sapiens; method in brief: as §1
[18] = tested on: A549; experiment: In vitro cytotoxicity against A-549 (human lung carcinoma) cell line.; type: functional, cell-based; conditions: Homo sapiens, A549
[19] = tested on: HeLa; experiment: Tested for effect of compound on G0/G1 cell cycle phase and apoptosis in HeLa cells at a dose of 10E-6 for 72 hr; type: functional, Homo sapiens; method in brief: as §2
[20] = tested on: HeLa; experiment: Tested for effect of compound on G2/M cell cycle phase and apoptosis in HeLa cells at a dose of 10E-6 for 72 hr; type: functional, Homo sapiens; method in brief: as §1
[21] = tested on: HeLa; experiment: Tested for effect of compound on G0/G1 cell cycle phase and apoptosis in HeLa cells at a dose of 10E-8 for 24 hr; type: functional, Homo sapiens; method in brief: as §2
[22] = tested on: HeLa; experiment: Tested for effect of compound on Sub-G1 cell cycle phase and apoptosis in HeLa cells at a dose of 10E-8 for 24 hr; type: functional, Homo sapiens; method in brief: as §1
[23] = Selectivity index is the ratio of IC50 of P-388 cell line to that of HT-29; type: functional
[24] = tested on: HeLa; experiment: Tested for effect of compound on Sub-G1 cell cycle phase and apoptosis in HeLa cells at a dose of 10E-6 for 72 hr; type: functional, Homo sapiens; method in brief: as §1
[25] = tested on: HeLa; experiment: Tested for effect of compound on S cell cycle phase and apoptosis in HeLa cells at a dose of 10E-6 for 48 hr; type: functional, Homo sapiens; method in brief: as §1
[26] = tested on: HeLa; experiment: Tested for effect of compound on S cell cycle phase and apoptosis in HeLa cells at a dose of 10E-8 for 48 hr; type: functional, Homo sapiens; method in brief: as §1
[27] = tested on: HeLa; experiment: Tested for effect of compound on G2/M cell cycle phase and apoptosis in HeLa cells at a dose of 10E-8 for 48 hr; type: functional, Homo sapiens; method in brief: as §1
[28] = tested on: HeLa; experiment: Tested for effect of compound on G2/M cell cycle phase and apoptosis in HeLa cells at a dose of 10E-6 for 48 hr; type: functional, Homo sapiens; method in brief: as §2
[29] = tested on: HeLa; experiment: Tested for effect of compound on S cell cycle phase and apoptosis in HeLa cells at a dose of 10E-8 for 72 hr; type: functional, Homo sapiens; method in brief: as §1
[30] = tested on: HeLa; experiment: Tested for effect of compound on Sub-G1 cell cycle phase and apoptosis in HeLa cells at a dose of 10E-8 for 48 hr; type: functional, Homo sapiens; method in brief: as §1
[31] = tested on: HeLa; experiment: Tested for effect of compound on Sub-G1 cell cycle phase and apoptosis in HeLa cells at a dose of 10E-6 for 24 hr; type: functional, Homo sapiens; method in brief: as §1
[32] = tested on: P388; experiment: Tested in vitro for antineoplastic activity against P-388 (lymphoid neoplasm from DBA/2 mouse) tumor cell line; type: functional, cell-based
Method in brief: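 P-388 cells seeded at 1 × 10^4 cells/well in MEM–10% FCS containing graded compound concentrations. Incubated 4 days at 37 °C, 10% CO2, 98% humidity. Inhibition scored by inverted microscopy against untreated controls, which were kept in exponential growth. Mean of duplicate wells.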

[33] = tested on: HeLa; experiment: Tested for effect of compound on G0/G1 cell cycle phase and apoptosis in HeLa cells at a dose of 10E-6 for 24 hr; type: functional, Homo sapiens; method in brief: as §2
[34] = tested on: HeLa; experiment: Tested for effect of compound on Sub-G1 cell cycle phase and apoptosis in HeLa cells at a dose of 10E-8 for 72 hr; type: functional, Homo sapiens; method in brief: as §1
[35] = tested on: HeLa; experiment: Tested for effect of compound on Sub-G1 cell cycle phase and apoptosis in HeLa cells at a dose of 10E-7 for 72 hr; type: functional, Homo sapiens; method in brief: as §1
[36] = tested on: HeLa; experiment: Tested for effect of compound on G0/G1 cell cycle phase and apoptosis in HeLa cells at a dose of 10E-7 for 72 hr; type: functional, Homo sapiens; method in brief: as §2
[37] = tested on: HeLa; experiment: Tested for effect of compound on S cell cycle phase and apoptosis in HeLa cells at a dose of 10E-7 for 24 hr; type: functional, Homo sapiens; method in brief: as §1
[38] = tested on: HeLa; experiment: Tested for effect of compound on G0/G1 cell cycle phase and apoptosis in HeLa cells at a dose of 10E-6 for 48 hr; type: functional, Homo sapiens; method in brief: as §2
[39] = tested on: HeLa; experiment: Tested for effect of compound on S cell cycle phase and apoptosis in HeLa cells at a dose of 10E-6 for 24 hr; type: functional, Homo sapiens; method in brief: as §1
[40] = tested on: HeLa; experiment: Tested for effect of compound on Sub-G1 cell cycle phase and apoptosis in HeLa cells at a dose of 10E-6 for 48 hr; type: functional, Homo sapiens; method in brief: as §1
[41] = tested on: HeLa; experiment: Tested for effect of compound on S cell cycle phase and apoptosis in HeLa cells at a dose of 10E-8 for 24 hr; type: functional, Homo sapiens; method in brief: as §1

`CCn1nccc1/N=C/C1=Cc2cc3c(cc2C(c2cc(OC)c(OC)c(OC)c2)[C@@H]1C(=O)OC)OCO3` (some centres not stated) showed an Activity [1] of 25.4%, an Activity [2] of 24.1% and an Activity [3] of 60.1%. For the same compound, the Activity [4] was 1.8%, the Activity [5] was 1.9% and the Activity [6] was 24.3%. For the same compound, the pIC50 [7] was 7.32, the Activity [8] was 56% and the Activity [9] was 55.6%. For the same compound, the Activity [10] was 35.6%, the Activity [11] was 13% and the pIC50 [12] was 6.02. It also gave an Activity [13] of 49.5%, an Activity [14] of 44.4% and an Activity [15] of 12.3%. For the same compound, the Activity [16] was 81.5%, the Activity [17] was 8.1% and the pIC50 [18] was 6.02. It also gave an Activity [19] of 31.3%, an Activity [20] of 21% and an Activity [21] of 56.4%. It also gave an Activity [22] of 1.3%, a Selectivity index [23] of 20 and an Activity [24] of 39.6%. For the same compound, the Activity [25] was 10.8%, the Activity [26] was 14.1% and the Activity [27] was 28.2%. For the same compound, the Activity [28] was 49.4%, the Activity [29] was 12.2% and the Activity [30] was 1.7%. The Activity [31] was 2.1%, the pIC50 [32] was 6.02 and the Activity [33] was 6.8%. It also gave an Activity [34] of 2.3%, an Activity [35] of 5.6% and an Activity [36] of 37.7%. The Activity [37] was 18.3%, the Activity [38] was 16% and the Activity [39] was 9.6%. For the same compound, the Activity [40] was 23.8% and the Activity [41] was 18.2%.
Compound `COC(=O)[C@@H]1C(C=O)=Cc2cc3c(cc2[C@H]1c1cc(OC)c(OC)c(OC)c1)OCO3` has an Activity [1] of 39.3%, an Activity [2] of 24.3% and an Activity [3] of 47.4%. For the same compound, the Activity [4] was 1.4%, the Activity [5] was 10.9% and the Activity [6] was 80.1%. It also gave a pIC50 [7] of 7.92, an Activity [8] of 58.7% and an Activity [9] of 8.1%. The Activity [10] was 68.2%, the Activity [11] was 9.7% and the pIC50 [12] was 6.64. For the same compound, the Activity [13] was 11.2%, the Activity [14] was 17.5% and the Activity [15] was 17.3%. The Activity [16] was 96%, the Activity [17] was 17.5% and the pIC50 [18] was 6.92. It also gave an Activity [19] of 14.1%, an Activity [20] of 9.5% and an Activity [21] of 58.1%. The Activity [22] was 1.4%, the Selectivity index [23] was 19 and the Activity [24] was 58.9%. It also gave an Activity [25] of 9.3%, an Activity [26] of 10.1% and an Activity [27] of 29.7%. The Activity [28] was 44.8%, the Activity [29] was 10.2% and the Activity [30] was 1.5%. It also gave an Activity [31] of 1.1%, a pIC50 [32] of 6.64 and an Activity [33] of 1.2%. The Activity [34] was 3.1%, the Activity [35] was 50.1% and the Activity [36] was 15.1%. It also gave an Activity [37] of 10.4%, an Activity [38] of 17% and an Activity [39] of 1.7%. It also gave an Activity [40] of 28.9% and an Activity [41] of 16.2%.
